Source: ChEMBL document CHEMBL1139842, “Effects of azaspiracid-1, a potent cytotoxic agent, on primary neuronal cultures. A structure-activity relationship study” (J Med Chem, 2007)
Activity calls are given as the source filed them. No cut-off for these calls is given here.

Key:
[1] = test system: cerebellar granule cells (mouse); assay: Cytotoxicity against cerebellar granule neurons at 250 nM by MTT assay after 24 hrs
[2] = test system: cerebellar granule cells (mouse); assay: Increase in cytosolic calcium concentration in cerebellar granule cells in presence of calcium at 1 uM
[3] = Increase in cytosolic calcium concentration in cerebellar granule cell in calcium free medium at 1 uM; type: functional, cell-based; conditions: Mus musculus
Outline: (§1)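 Cultured mouse cerebellar granule cells co-loaded with Fura-2 AM (1 µM) and BCECF-AM (0.5 µM), 10 min at 37 °C, imaged by epifluorescence microscopy in a 37 °C open-bath chamber. Compound applied in calcium-free buffer (pH 7.4) before calcium was restored, or added directly in calcium-containing medium. [Ca2+]c calibrated by the Grynkiewicz method. Means ± SEM of 3-4 experiments in duplicate.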

[4] = Effect on intracellular pH in presence of calcium in cerebellar granule cells at 1 uM; type: functional, cell-based; conditions: Mus musculus
Outline: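 530-nm emission ratio at 490/440 excitation from 25-30 cells per coverslip, converted to pH by nigericin in situ calibration (pH 6-9). Tested in calcium-free medium then after calcium restoration, or in calcium-containing medium; drug buffer pH 7.4.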

[5] = Increase in cytosolic calcium concentration in cerebellar granule cells in presence of calcium at 1 uM; type: functional; conditions: Mus musculus
Outline: as §1

[6] = Decrease in intracellular pH in cerebellar granule cells in calcium free medium at 1 uM; type: functional
Outline: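 Single-cell imaging at 37 °C in an open-bath chamber, drug buffers at pH 7.4. Compound added in calcium-free buffer, then calcium restored, or added in calcium-containing buffer. Read-out is the 490/440 excitation ratio at 530 nm emission from 25-30 cells per coverslip, converted to pH by nigericin in situ calibration (pH 6-9). Three to five independent experiments, each in duplicate.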

COLO = assay: Cytotoxicity against cerebellar granule neurons at 250 nM by MTT assay after 4 hrs; type: functional, Mus musculus
Outline: (§2)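 Primary cerebellar granule cells from 7-day-old Swiss mice, cultured 8-11 days in KCl (25 mM) DMEM with 10% fetal calf serum and cytosine arabinoside. Exposed in culture medium to compound (0.5-250 nM range; fragments 250 nM) for 4, 8 or 24 h at 37 °C. Then MTT 500 µg/mL in Locke's buffer for 30 min, SDS lysis, formazan read at 590. IC50 given with 95% confidence intervals.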

[7] = Cytotoxicity against cerebellar granule neurons by MTT assay; conditions: mouse, cerebellar granule neurone
Outline: (§3)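 Primary cerebellar granule cells from 7-day-old Swiss mouse cerebella, cultured 8-11 days in DMEM with 25 mM KCl and 10% fetal calf serum; cytosine arabinoside (20 µM) against glia. Compound added in culture medium for 4, 8 or 24 h (0.5-250 nM range; fragments 24 h at 250 nM). MTT (500 µg/mL, 30 min, Locke's buffer), SDS lysis, formazan absorbance at 590. Means ± SEM.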

[8] = Cytotoxicity assessed as effect on viability of cerebellar granule neurons at 100 nM by MTT assay after 4 hrs; parameters: species or system Cerebellar granule neurone; conditions: mouse, read-out: Activity
Outline: as §3

[9] = Cytotoxicity against cerebellar granule neurons by MTT assay after 8 hrs; parameters: species or system Mus musculus, Cerebellar granule neurone
Outline: as §2

[10] = Cytotoxicity against cerebellar granule neurons by MTT assay after 24 hrs; parameters: species or system Mus musculus, Cerebellar granule neurone
Outline: as §2

[11] = Mus musculus, Cerebellar granule neurone
[12] = mouse, cerebellar granule neurone

| SMILES | Activity [1] [%] | Activity [2] [nM] | Activity [3] | Activity [4] | Activity [5] | Activity ([6]; Mus musculus) | other results |
| --- | --- | --- | --- | --- | --- | --- | --- |
| C[C@H]1C[C@@H]2O[C@@H](CO)C[C@@H]2O[C@]12CC[C@@]1(CC=C[C@H](/C=C/CCC(=O)O)O1)O2 | 83.66 | 150 |  |  |  |  |  |
| C[C@@H]1C[C@H]2O[C@H](CO)C[C@H]2O[C@]12CC[C@@]1(CC=C[C@H](/C=C/CCC(=O)O)O1)O2 | 102.59 | 130 | inactive |  |  |  |  |
| C[C@@H]1C[C@H]2O[C@H](CO)C[C@H]2O[C@@]12CC[C@]1(CC=C[C@@H](/C=C/CCC(=O)O)O1)O2 | 100.32 | 100 | inactive |  |  |  |  |
| COC(=O)[C@@H](NC(=O)C[C@]12C[C@H](C)C[C@@H](O1)[C@@H]1O[C@@]3(C[C@@H]1O2)NC[C@@H](C)C[C@H]3C)c1ccccc1 (single isomer, unassigned) | 90.02 |  | inactive | inactive | inactive |  |  |
| COC(=O)[C@H](NC(=O)C[C@@]12C[C@@H](C)C[C@H](O1)[C@H]1O[C@]3(C[C@H]1O2)NC[C@H](C)C[C@@H]3C)c1ccccc1 | 99.25 |  | inactive | inactive | inactive | inactive |  |
| C[C@@H]1CN[C@@]2(C[C@@H]3O[C@@]4(CC(=O)O)C[C@H](C)C[C@@H](O4)[C@@H]3O2)[C@H](C)C1 | 84.95 |  | inactive | inactive | inactive | inactive |  |
| C=C(CO)[C@H]1O[C@@](O)([C@@H](O)[C@H]2C[C@@H]3O[C@]4(CC[C@@]5(CC=C[C@H](/C=C/CCC(=O)O)O5)O4)[C@@H](C)C[C@@H]3O2)[C@H](C)C[C@@H]1C | 100.57 | 250 | inactive |  |  |  |  |
| C[C@H]1C[C@H]2O[C@H](CO)C[C@H]2O[C@]12CC[C@@]1(CC=C[C@H](/C=C/CCC(=O)O)O1)O2 | 98.29 | 150 |  |  |  |  |  |
| C[C@H]1CN[C@]2(C[C@H]3O[C@]4(CC(=O)O)C[C@@H](C)C[C@H](O4)[C@H]3O2)[C@@H](C)C1 (single isomer, unassigned) | 110.15 |  | inactive | inactive | inactive | inactive |  |
| COC(=O)[C@@H](NC(=O)C[C@@]12C[C@@H](C)C[C@H](O1)[C@H]1O[C@]3(C[C@H]1O2)NC[C@H](C)C[C@@H]3C)c1ccccc1 (single isomer, unassigned) | 90.49 |  | inactive | inactive | inactive | inactive |  |
| C=C(CO)[C@H]1O[C@@](O)([C@H](O)[C@@H]2C[C@H]3O[C@@]4(CC[C@]5(CC=C[C@@H](/C=C/CCC(=O)O)O5)O4)[C@H](C)C[C@H]3O2)[C@H](C)C[C@@H]1C | 99.09 | 200 |  |  |  |  |  |
| COC(=O)[C@H](NC(=O)C[C@]12C[C@H](C)C[C@@H](O1)[C@@H]1O[C@@]3(C[C@@H]1O2)NC[C@@H](C)C[C@H]3C)c1ccccc1 | 99.4 |  | inactive | inactive | inactive | inactive |  |
| C=C(C[C@]12C[C@@H](C)C[C@H](O1)[C@H]1O[C@]3(C[C@H]1O2)NC[C@H](C)C[C@@H]3C)[C@H]1O[C@@](O)([C@H](O)[C@@H]2C[C@H]3O[C@@]4(CC[C@]5(CC=C[C@@H](/C=C/CCC(=O)O)O5)O4)[C@H](C)C[C@H]3O2)[C@H](C)C[C@@H]1C |  |  | inactive | inactive | Active |  | Activity (COLO): 40%; Activity [6]: -0.15; Activity [7]: Dose-dependent effect and tde; viability at 4 h, 0.1 µM [8]: 40%; IC50 [9, 11]: 32 nM; Activity [9, 12]: 90%; IC50 [10, 11]: 0.87 nM; Activity [10, 12]: 85% |
